In ChEMBL document CHEMBL3045405, “Enantioselective oxidative damage of chiral pesticide dichlorprop to maize” (J Agric Food Chem, 2011):

Key:
[1] = test system: Zea mays; test: Induction of hydroxyl radical production in Zea mays (maize) root assessed as PBN adducts formation at 1 mg/L measured after 3 days by EPR analysis; assay type: organism-based; details: in vivo, 72 h
Summary of the method: (§1)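 Roots of maize exposed for 3 days were rinsed in ice-cold 0.1 M CaCl2. Under nitrogen, 0.5 g was homogenized with 1.0 mL of fresh 100 mM PBN in DMSO, incubated 37 °C for 15 min, and centrifuged 4500 rpm, 3 min, 4 °C. Signal expressed relative to control.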

[2] = Phytotoxicity against Zea mays (maize) assessed as inhibition of root length at 0.1 mg/L and at 25 degC/20 degC day/night temperature 14 hr photoperiod for 3 days; assay type: organism-based; details: in vivo
Summary of the method: (§2)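 Maize seeds were surface-sterilized in 3% H2O2 for 10 min and germinated on moist filter paper at 27 °C in the dark. Seedlings were exposed to (rac)-, (S)- or (R)-DCPP in sterile deionized water (0–1.0 mg L-1), with solutions renewed daily, at 80% relative humidity and repositioned daily. Fresh weight, root length and shoot height were compared with the water control after 3 days.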

[3] = Phytotoxicity against Zea mays (maize) assessed as inhibition of fresh weight at 0.1 mg/L and at 25 degC/20 degC day/night temperature 14 hr photoperiod for 3 days; assay type: organism-based; details: in vivo; summary of the method: as §2
[4] = test system: Zea mays; test: Induction of hydroxyl radical production in Zea mays (maize) root assessed as ROS adducts formation at 1 mg/L measured after 3 days by EPR analysis; assay type: organism-based; details: in vivo, 72 h; summary of the method: as §1
[5] = Phytotoxicity against Zea mays (maize) assessed as inhibition of seed germination at 0.02 mg/L and at 27 degC in the dark for 3 days; details: in vivo
[6] = Phytotoxicity against Zea mays (maize) assessed as inhibition of root length at 0.5 mg/L and at 25 degC/20 degC day/night temperature 14 hr photoperiod for 3 days; assay type: organism-based; details: in vivo; summary of the method: as §2
[7] = Phytotoxicity against Zea mays (maize) assessed as inhibition of shoot height at 0.5 mg/L and at 25 degC/20 degC day/night temperature 14 hr photoperiod for 3 days; assay type: organism-based; details: in vivo; summary of the method: as §2
[8] = Phytotoxicity against Zea mays (maize) assessed as inhibition of fresh weight at 0.5 mg/L and at 25 degC/20 degC day/night temperature 14 hr photoperiod for 3 days; assay type: organism-based; details: in vivo; summary of the method: as §2
[9] = Phytotoxicity against Zea mays (maize) assessed as inhibition of shoot height at 0.02 mg/L and at 25 degC/20 degC day/night temperature 14 hr photoperiod for 3 days; assay type: organism-based; details: in vivo; summary of the method: as §2
[10] = Phytotoxicity against Zea mays (maize) assessed as inhibition of fresh weight at 0.05 mg/L and at 25 degC/20 degC day/night temperature 14 hr photoperiod for 3 days; assay type: organism-based; details: in vivo; summary of the method: as §2
[11] = Phytotoxicity against Zea mays (maize) assessed as inhibition of root length at 0.05 mg/L and at 25 degC/20 degC day/night temperature 14 hr photoperiod for 3 days; assay type: organism-based; details: in vivo; summary of the method: as §2
[12] = Phytotoxicity against Zea mays (maize) assessed as inhibition of fresh weight at 1 mg/L and at 25 degC/20 degC day/night temperature 14 hr photoperiod for 3 days; assay type: organism-based; details: in vivo; summary of the method: as §2
[13] = Phytotoxicity against Zea mays (maize) assessed as inhibition of shoot height at 0.1 mg/L and at 25 degC/20 degC day/night temperature 14 hr photoperiod for 3 days; assay type: organism-based; details: in vivo; summary of the method: as §2
[14] = Phytotoxicity against Zea mays (maize) assessed as inhibition of fresh weight at 0.02 mg/L and at 25 degC/20 degC day/night temperature 14 hr photoperiod for 3 days; assay type: organism-based; details: in vivo; summary of the method: as §2
[15] = Phytotoxicity against Zea mays (maize) assessed as inhibition of seed germination at 0.1 mg/L and at 27 degC in the dark for 3 days; details: in vivo
[16] = test system: Zea mays; test: Induction of POD activity in Zea mays (maize) root at 0.05 mg/L measured after 3 days; assay type: organism-based; details: in vivo, 72 h
Summary of the method: (§3)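 Maize roots after 3 days' exposure to DCPP enantiomers (0–1.0 mg L-1, test solutions renewed daily). Fresh roots (1.0 g) homogenized on ice in 0.05 M sodium phosphate buffer pH 7.8 with 1% (w/v) polyvinylpyrrolidone, then centrifuged 10 000 rpm, 10 min, 4 °C. The supernatant was used for enzyme assays, with protein by Bradford (BSA standard). Mean ± SEM of three replicate cultures.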

[17] = Phytotoxicity against Zea mays (maize) assessed as inhibition of shoot height at 0.05 mg/L and at 25 degC/20 degC day/night temperature 14 hr photoperiod for 3 days; assay type: organism-based; details: in vivo; summary of the method: as §2
[18] = Phytotoxicity against Zea mays (maize) assessed as inhibition of shoot height at 1 mg/L and at 25 degC/20 degC day/night temperature 14 hr photoperiod for 3 days; assay type: organism-based; details: in vivo; summary of the method: as §2
[19] = test system: Zea mays; test: Induction of SOD activity in Zea mays (maize) root at 0.02 mg/L measured after 3 days; assay type: organism-based; details: in vivo, 72 h; summary of the method: as §3
[20] = Phytotoxicity against Zea mays (maize) assessed as inhibition of root length at 1 mg/L and at 25 degC/20 degC day/night temperature 14 hr photoperiod for 3 days; assay type: organism-based; details: in vivo; summary of the method: as §2
[21] = Phytotoxicity against Zea mays (maize) assessed as inhibition of seed germination at 0.05 mg/L and at 27 degC in the dark for 3 days; details: in vivo
[22] = Phytotoxicity against Zea mays (maize) assessed as inhibition of root length at 0.02 mg/L and at 25 degC/20 degC day/night temperature 14 hr photoperiod for 3 days; assay type: organism-based; details: in vivo; summary of the method: as §2
[23] = Phytotoxicity against Zea mays (maize) assessed as inhibition of seed germination at 0.5 mg/L and at 27 degC in the dark for 3 days; details: in vivo
[24] = Phytotoxicity against Zea mays (maize) assessed as inhibition of seed germination at 1 mg/L and at 27 degC in the dark for 3 days; details: in vivo
[25] = test system: Zea mays; test: Induction of POD activity in Zea mays (maize) root at 0.02 mg/L measured after 3 days; assay type: organism-based; details: in vivo, 72 h; summary of the method: as §3
[26] = test system: Zea mays; test: Induction of POD activity in Zea mays (maize) root at 0.1 mg/L measured after 3 days; assay type: organism-based; details: in vivo, 72 h; summary of the method: as §3

## CC(Oc1ccc(Cl)cc1Cl)C(=O)O (racemic) [RAC-DICHLORPROP]
[1]
  Activity: Toxic
[2]
  inhibition at 72 h, 0.1 mg/L: 24.5%
[3]
  inhibition at 72 h, 0.1 mg/L: 10%
[4]
  Activity: Toxic
[5]
  inhibition at 72 h, 0.02 mg/L: 3.57%
[6]
  inhibition at 72 h, 0.5 mg/L: 36.7%
[7]
  inhibition at 72 h, 0.5 mg/L: 17.6%
[8]
  inhibition at 72 h, 0.5 mg/L: 31.3%
[9]
  inhibition at 72 h, 0.02 mg/L: 2.14%
[10]
  inhibition at 72 h, 0.05 mg/L: 4.28%
[11]
  inhibition at 72 h, 0.05 mg/L: 19.3%
[12]
  inhibition at 72 h, 1 mg/L: 39.7%
[13]
  inhibition at 72 h, 0.1 mg/L: 7.9%
[14]
  inhibition at 72 h, 0.02 mg/L: 2.75%
[15]
  inhibition at 72 h, 0.1 mg/L: 12.2%
[16]
  Activity: Toxic
[17]
  inhibition at 72 h, 0.05 mg/L: 4.02%
[18]
  inhibition at 72 h, 1 mg/L: 31.1%
[19]
  Activity: Non-toxic
[20]
  inhibition at 72 h, 1 mg/L: 40.1%
[21]
  inhibition at 72 h, 0.05 mg/L: 8.38%
[22]
  inhibition at 72 h, 0.02 mg/L: 12.7%
[23]
  inhibition at 72 h, 0.5 mg/L: 21.4%
[24]
  inhibition at 72 h, 1 mg/L: 31.7%

## C[C@@H](Oc1ccc(Cl)cc1Cl)C(=O)O [(R)-DICHLORPROP]
[1]
  Activity: Toxic
[2]
  inhibition at 72 h, 0.1 mg/L: 26.6%
[3]
  inhibition at 72 h, 0.1 mg/L: 24.6%
[4]
  Activity: Toxic
[5]
  inhibition at 72 h, 0.02 mg/L: 6.64%
[25]
  Activity: Toxic
[6]
  inhibition at 72 h, 0.5 mg/L: 38.4%
[7]
  inhibition at 72 h, 0.5 mg/L: 20.7%
[8]
  inhibition at 72 h, 0.5 mg/L: 36.7%
[9]
  inhibition at 72 h, 0.02 mg/L: 3.52%
[10]
  inhibition at 72 h, 0.05 mg/L: 14.8%
[11]
  inhibition at 72 h, 0.05 mg/L: 23.5%
[12]
  inhibition at 72 h, 1 mg/L: 42.7%
[13]
  inhibition at 72 h, 0.1 mg/L: 8.61%
[14]
  inhibition at 72 h, 0.02 mg/L: 5.76%
[15]
  inhibition at 72 h, 0.1 mg/L: 16.1%
[17]
  inhibition at 72 h, 0.05 mg/L: 5.27%
[18]
  inhibition at 72 h, 1 mg/L: 36.7%
[19]
  Activity: Toxic
[20]
  inhibition at 72 h, 1 mg/L: 42%
[21]
  inhibition at 72 h, 0.05 mg/L: 10.7%
[22]
  inhibition at 72 h, 0.02 mg/L: 14.3%
[23]
  inhibition at 72 h, 0.5 mg/L: 34.9%
[24]
  inhibition at 72 h, 1 mg/L: 41.4%

## C[C@H](Oc1ccc(Cl)cc1Cl)C(=O)O [(S)-DICHLORPROP]
[1]
  Activity: Toxic
[2]
  inhibition at 72 h, 0.1 mg/L: 22.7%
[3]
  inhibition at 72 h, 0.1 mg/L: 9.5%
[4]
  Activity: Toxic
[5]
  inhibition at 72 h, 0.02 mg/L: 2.1%
[6]
  inhibition at 72 h, 0.5 mg/L: 34.9%
[26]
  Activity: Toxic
[7]
  inhibition at 72 h, 0.5 mg/L: 15.9%
[8]
  inhibition at 72 h, 0.5 mg/L: 30.2%
[9]
  inhibition at 72 h, 0.02 mg/L: 2.06%
[10]
  inhibition at 72 h, 0.05 mg/L: 2.94%
[11]
  inhibition at 72 h, 0.05 mg/L: 17.3%
[12]
  inhibition at 72 h, 1 mg/L: 38.1%
[13]
  inhibition at 72 h, 0.1 mg/L: 6.28%
[14]
  inhibition at 72 h, 0.02 mg/L: 2.12%
[15]
  inhibition at 72 h, 0.1 mg/L: 9.67%
[17]
  inhibition at 72 h, 0.05 mg/L: 3.12%
[18]
  inhibition at 72 h, 1 mg/L: 30.6%
[19]
  Activity: Non-toxic
[20]
  inhibition at 72 h, 1 mg/L: 39.9%
[21]
  inhibition at 72 h, 0.05 mg/L: 4.75%
[22]
  inhibition at 72 h, 0.02 mg/L: 11.4%
[23]
  inhibition at 72 h, 0.5 mg/L: 11.4%
[24]
  inhibition at 72 h, 1 mg/L: 21.9%
